Series [1] concerns Liver. Nature of the series: Drug level in human liver cytosol treated with N1-(pyrimidin-2-yl)-N2-(quinoxalin-2-yl)ethane-1,2-diamine at 10 uM after 60 mins by LC-MS/MS analysis. The format is ADME, tissue-based. Conditions: 1 h. A digest of the protocol: (§1)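 Pooled human liver cytosol incubated with 10 μM substrate at pH 7.4 and 37 °C with 1 mM MgCl2·6H2O. Reactions stopped at 0 and 60 min with ice-cold acetonitrile containing 0.6 μM labetalol as internal standard, alongside a compound-free blank. Protein removed by centrifugation. Supernatant analysed by LC-MS/MS on a QTOF with electrospray ionization, using one of three reversed-phase gradient methods.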

The subject of series [2] is Liver. Nature of the series: Drug level in human liver microsomes treated with N-((1H-Indol-2-yl)methyl)-2-(pyrrolidin-1-yl)aniline after 60 mins. The format is ADME, microsome.
Series [3] has as its system Liver. Nature of the series: Drug level in human liver cytosol treated with N-(2-(Pyrrolidin-1-yl)phenyl)-1H-indole-2-carboxamide at 10 uM after 60 mins by LC-MS/MS analysis. The format is ADME, tissue-based. A digest of the protocol:
as §1

The test system of series [4] is Liver. Nature of the series: Drug metabolism in human liver microsomes assessed as formation of 2-(pyrimidin-2-ylamino)ethanol after 60 mins. In kind it is ADME, microsome. As to conditions: 1 h.
Series [5] has as its target T1, Cytochrome P450 3A4 (Homo sapiens, UniProt P08684). Nature of the series: Drug metabolism assessed as CYP3A4 (unknown origin)-mediated formation of 2-(pyrimidin-2-ylamino)ethanol after 60 mins. The format is ADME. As to conditions: 1 h.
For series [6], the system named is Liver. Nature of the series: Drug level in human liver microsomes treated with N1-(Naphthalen-2-yl)-N2-(pyrimidin-2-yl)ethane-1,2-diamine after 60 mins by LC-MS/MS analysis. The format is ADME, microsome. As to conditions: 1 h. For orientation: Liver microsomes are a subcellular fraction often used to study metabolism.
The target of series [7] is T1, Cytochrome P450 3A4. Nature of the series: Drug level treated with N1-(Naphthalen-2-yl)-N2-(pyrimidin-2-yl)ethane-1,2-diamine assessed as CYP3A4 (unknown origin)-mediated metabolite formation after 60 mins. In kind it is ADME. Conditions: 1 h.
For series [8], the system named is Liver. Nature of the series: Drug metabolism in human liver microsomes assessed as formation of 2-(pyrrolidin-1-yl)aniline after 60 mins. The format is ADME, microsome. Conditions: 1 h.
Series [9] deals with Liver. Nature of the series: Drug metabolism in human liver cytosol assessed as formation of 3-(2-(pyrimidin-2-ylamino)ethylamino)quinoxalin-2(1H)-one at 10 uM after 60 mins by LC-MS/MS analysis. The format is ADME, tissue-based. A digest of the protocol: as §1
Series [10] concerns Liver. Nature of the series: Drug metabolism in human liver microsomes after 60 mins. The format is ADME, microsome. As to conditions: 1 h.
Series [11] has as its system Liver. Nature of the series: Drug metabolism in human liver cytosol assessed as formation of 2-(pyrrolidin-1-yl)aniline at 10 uM after 60 mins by LC-MS/MS analysis. The format is ADME, tissue-based. As to conditions: 1 h. The method in brief:
as §1

T1 sequence (P08684 whole entry): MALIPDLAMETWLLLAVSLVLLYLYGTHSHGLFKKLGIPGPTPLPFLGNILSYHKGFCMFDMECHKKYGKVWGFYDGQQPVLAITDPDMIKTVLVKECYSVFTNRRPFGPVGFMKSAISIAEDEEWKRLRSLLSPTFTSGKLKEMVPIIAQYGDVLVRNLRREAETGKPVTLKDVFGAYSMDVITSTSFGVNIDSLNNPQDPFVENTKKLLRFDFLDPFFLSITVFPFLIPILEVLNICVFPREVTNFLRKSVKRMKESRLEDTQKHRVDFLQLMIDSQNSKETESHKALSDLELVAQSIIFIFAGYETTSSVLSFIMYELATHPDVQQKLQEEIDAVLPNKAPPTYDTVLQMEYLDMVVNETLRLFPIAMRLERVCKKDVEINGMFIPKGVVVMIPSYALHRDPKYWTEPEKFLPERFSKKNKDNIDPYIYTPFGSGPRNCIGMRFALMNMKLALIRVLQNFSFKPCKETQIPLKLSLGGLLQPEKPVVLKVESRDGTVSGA

For the compound `O=c1[nH]c2ccccc2nc1NCCNc1ncccn1`, the Drug metabolism result in the series on Liver [1] is listed as “Metabolite_Detected”.

For `Nc1ccccc1N1CCCC1`, the Drug metabolism entry with Liver [2] and in the series with Liver [3] was “Metabolite_Detected” throughout.

On to `c1cnc(NCCNc2ccc3ccccc3c2)nc1`, for which the Drug metabolism entry with Liver [4] and at Cytochrome P450 3A4 [5] was “Metabolite_Detected” in each case.

Consider `OCCNc1ncccn1`, for which the Drug metabolism result in the series on Liver [6] and on Cytochrome P450 3A4 [7] was “Metabolite_Detected” in each case.

On to `c1ccc(N2CCCC2)c(NCc2cc3ccccc3[nH]2)c1`, for which the Drug metabolism entry in the series on Liver [8] was “Metabolite_Detected”.

With `c1cnc(NCCNc2cnc3ccccc3n2)nc1`, the Drug metabolism result in the series with Liver [9] is recorded as “Metabolite_Detected”; in the series on Liver [10], “Metabolite_Notdetected”.

Regarding `O=C(Nc1ccccc1N1CCCC1)c1cc2ccccc2[nH]1`, the Drug metabolism entry is “Metabolite_Detected” in the series with Liver [11] and “Metabolite_Notdetected” with Liver [10].
